In ChEMBL document CHEMBL1221252, “Novel 1H-pyrrolo[2,3-c]pyridines as acid pump antagonists (APAs)” (Bioorg Med Chem Lett, 2010):

Molecular target: not listed separately
Assay: Inhibition of pig gastric H(+)/K(+) ATPase
Type: tissue-based, Sus scrofa, Stomach
Conditions: not given
Summary of the method: (§1)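 Ion-leaky gastric membrane vesicles enriched in H+/K+-ATPase, prepared from pig stomach. Lyophilized vesicles in 5 mM PIPES/Tris pH 6.1 preincubated 5 min with compound, then buffer with or without K+ added. ATP substrate added, 30 min at 37 °C. Stopped with colorimetric reagent; Pi read at 620 nm. Activity taken as K+-stimulated Pi production (with minus without K+); IC50 from % inhibition by Litchfield–Wilcoxon.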

| SMILES | IC50 |
| --- | --- |
| Cc1c(C)n(Cc2ccccc2)c2c(OCc3ccc(F)cc3)nc(C(=O)N3CCOCC3)cc12 | 0.029 µM |
| Cc1c(C)n(CC(C)C)c2c(OCc3ccc(Cl)cc3)nccc12 | 0.205 µM |
| Cc1c(C)n(CC2CC2)c2c(OCc3ccc(F)cc3)nccc12 | 0.181 µM |
| Cc1c(C)n(Cc2ccccc2)c2c(OCc3ccc(F)cc3)nc(C(=O)NC3CC3)cc12 | 0.738 µM |
| Cc1c(C)n(Cc2ccccc2)c2c(OCc3ccc(Cl)cc3)nccc12 | 0.187 µM |
| CCCn1c(C)c(C)c2ccnc(OCc3ccc(F)cc3)c21 | 0.302 µM |
| Cc1c(C)n(CC2OCCO2)c2c(OCc3ccc(F)cc3)nccc12 | 0.173 µM |
| Cc1c(C)n(CC(C)C)c2c(OCc3ccc(F)cc3)nccc12 | 0.196 µM |

Next, values leading:

| IC50 | SMILES |
| --- | --- |
| 0.125 µM | C=CCn1c(C)c(C)c2ccnc(OCc3ccc(F)cc3)c21 |
| 0.408 µM | C=CCn1c(C)c(C)c2cc(C(=O)NC3CC3)nc(OCc3ccc(F)cc3)c21 |
| 0.735 µM | C=CCn1c(C)c(C)c2cc(C(=O)Nc3ccncc3)nc(OCc3ccc(F)cc3)c21 |
| 0.028 µM | Cc1c(C)n(Cc2ccccc2)c2c(OCc3ccc(F)cc3)nc(C(=O)N(C)C)cc12 |

Species: Sus scrofa
Assay: Inhibition of pig gastric H(+)/K(+) ATPase at 4 uM
Type: tissue-based
Conditions: Stomach
Summary of the method: as §1

| SMILES | inhibition |
| --- | --- |
| C=CCn1c(C)c(C)c2cc(C(=O)NC)nc(OCc3ccc(F)cc3)c21 | 78.4% |
| Cc1[nH]c2c(OCc3ccccc3F)nccc2c1C | 32.1% |
| Cc1[nH]c2c(OCc3ccc(F)cc3)nccc2c1C | 60.3% |

Now from value to compound:

| inhibition | SMILES |
| --- | --- |
| 16.1% | Cc1c(C)n(Cc2ccccc2)c2c(OCc3ccc(F)cc3)nc(C(N)=O)cc12 |
| 50.9% | Cc1[nH]c2c(OCc3ccccc3)nccc2c1C |
| 80.3% | C=CCn1c(C)c(C)c2cc(C(N)=O)nc(OCc3ccc(F)cc3)c21 |

Species: Sus scrofa
Assay: Inhibition of pig gastric H(+)/K(+) ATPase at 1 uM
Type: tissue-based
Conditions: Stomach
Summary of the method: as §1

| inhibition | SMILES |
| --- | --- |
| 39.4% | CNC(=O)c1cc2c(C)c(C)n(Cc3ccccc3)c2c(OCc2ccc(F)cc2)n1 |
